# Measurements from ChEMBL document CHEMBL4038333, “Nonacidic Farnesoid X Receptor Modulators” (J Med Chem, 2017).
# pKd: −log10 of the molar value. Calls of active or inactive are those of the source. The rule behind the calls is not given here.
# How the values were obtained:
# [1] = target: T1, Bile acid receptor (Homo sapiens) (UniProt Q96RI1); experiment: Modulation of FXR in human HepG2 cells assessed as induction of SHP mRNA expression at 10 nM by qRT-PCR analysis; assay type: cell-based
# T1 sequence (whole entry): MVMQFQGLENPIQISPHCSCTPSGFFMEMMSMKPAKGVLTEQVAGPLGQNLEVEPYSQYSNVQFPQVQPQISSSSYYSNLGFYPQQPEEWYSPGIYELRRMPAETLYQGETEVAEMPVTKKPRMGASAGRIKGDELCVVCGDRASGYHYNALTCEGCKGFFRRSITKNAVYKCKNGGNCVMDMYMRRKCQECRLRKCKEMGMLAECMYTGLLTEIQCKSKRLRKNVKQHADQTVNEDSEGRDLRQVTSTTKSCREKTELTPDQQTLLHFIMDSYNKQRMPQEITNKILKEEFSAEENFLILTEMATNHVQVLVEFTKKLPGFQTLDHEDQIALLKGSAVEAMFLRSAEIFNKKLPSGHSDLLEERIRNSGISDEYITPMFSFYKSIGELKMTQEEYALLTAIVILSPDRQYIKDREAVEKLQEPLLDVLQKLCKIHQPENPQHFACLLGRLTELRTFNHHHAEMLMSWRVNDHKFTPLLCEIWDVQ
# Outline: (§1)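 HepG2 hepatocarcinoma cells were incubated with the compound at 10 nM. FXR target-gene mRNA was quantified by qRT-PCR (n = 3), with significance at p < 0.05, 0.01 and 0.001.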
# HeLa [2] = experiment: Selectivity ratio for human FXR expressed in human HeLa cells co-expressing BSEP over GAL4-tagged human CAR isoform 6 ligand binding domain (48 to 324 residues) expressed in HEK293T cells; assay type: cell-based
# [3] = target: Peroxisome proliferator-activated receptor alpha (Homo sapiens) (UniProt Q07869); experiment: Antagonist activity at GAL4-tagged human PPARalpha ligand binding domain expressed in HEK293T cells at 1 uM after 12 to 14 hrs by dual-glo luciferase reporter gene assay; assay type: cell-based; conditions: HEK-293T
# Peroxisome proliferator-activated receptor alpha (Homo sapiens), sequence (Q07869 whole entry, the tested form may be a part): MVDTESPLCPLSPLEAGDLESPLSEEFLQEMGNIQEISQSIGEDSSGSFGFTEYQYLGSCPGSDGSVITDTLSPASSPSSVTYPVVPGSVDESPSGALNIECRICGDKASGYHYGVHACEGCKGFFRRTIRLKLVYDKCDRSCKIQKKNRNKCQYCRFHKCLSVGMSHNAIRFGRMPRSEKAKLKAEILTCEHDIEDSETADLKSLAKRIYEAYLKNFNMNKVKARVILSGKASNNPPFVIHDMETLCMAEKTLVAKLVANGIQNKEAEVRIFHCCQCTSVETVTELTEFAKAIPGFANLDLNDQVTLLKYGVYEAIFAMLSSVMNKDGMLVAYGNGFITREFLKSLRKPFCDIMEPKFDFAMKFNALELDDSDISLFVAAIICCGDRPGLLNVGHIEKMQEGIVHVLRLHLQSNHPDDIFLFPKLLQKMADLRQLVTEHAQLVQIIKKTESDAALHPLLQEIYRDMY
# Outline: (§2)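 Run as a selectivity screen against each listed receptor (14 nuclear receptors plus TGR5), in both agonist and antagonist modes. Test concentration was 1 µM, with n = 3.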
# HeLa [4] = experiment: Selectivity ratio for human FXR expressed in human HeLa cells co-expressing BSEP over GAL4-tagged human RARalpha1 ligand binding domain (177 to 462 residues) expressed in HEK293T cells; assay type: cell-based
# Bile acid receptor = target: T2, Bile acid receptor (Homo sapiens, UniProt Q96RI1); experiment: Binding affinity to FXR (unknown origin) ligand binding domain by ITC assay
# T2 sequence (Q96RI1 whole entry): T1 sequence (whole entry)
# [5] = target: T1, Bile acid receptor (Homo sapiens); experiment: Modulation of FXR in human HepG2 cells assessed as induction of BSEP mRNA expression at 10 nM by qRT-PCR analysis; assay type: cell-based; outline: as §1
# [6] = Lipophilicity, logD of compound at pH 7.4 by LC-MS analysis; assay type: physicochemical; conditions: buffer, read-out: logD
# [7] = target: Retinoic acid receptor RXR-alpha (Homo sapiens) (UniProt P19793); experiment: Transactivation of GAL4-tagged human RXRalpha ligand binding domain (225 to 462 residues) expressed in HEK293T cells at 1 uM after 12 to 14 hrs by dual-glo luciferase reporter gene assay; assay type: cell-based; conditions: HEK-293T; outline: as §2
# Retinoic acid receptor RXR-alpha (Homo sapiens), sequence (P19793 whole entry, the tested form may be a part): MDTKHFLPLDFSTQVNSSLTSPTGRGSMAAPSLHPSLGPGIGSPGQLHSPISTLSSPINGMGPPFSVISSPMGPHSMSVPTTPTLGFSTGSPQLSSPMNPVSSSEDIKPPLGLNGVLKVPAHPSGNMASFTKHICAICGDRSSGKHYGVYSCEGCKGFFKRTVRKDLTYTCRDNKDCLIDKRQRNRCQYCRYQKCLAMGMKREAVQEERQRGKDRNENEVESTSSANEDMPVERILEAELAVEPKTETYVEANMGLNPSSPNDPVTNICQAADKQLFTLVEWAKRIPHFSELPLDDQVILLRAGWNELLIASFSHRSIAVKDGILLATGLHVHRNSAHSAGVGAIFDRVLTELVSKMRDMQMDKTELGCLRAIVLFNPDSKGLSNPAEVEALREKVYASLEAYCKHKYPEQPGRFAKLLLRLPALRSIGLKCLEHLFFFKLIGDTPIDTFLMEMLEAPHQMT
# [8] = target: Retinoic acid receptor RXR-gamma (Homo sapiens) (UniProt P48443); experiment: Antagonist activity at GAL4-tagged human RXRgamma ligand binding domain (229 to 463 residues) expressed in HEK293T cells at 1 uM after 12 to 14 hrs by dual-glo luciferase reporter gene assay; assay type: cell-based; conditions: HEK-293T; outline: as §2
# Retinoic acid receptor RXR-gamma (Homo sapiens), sequence (P48443 whole entry, the tested form may be a part): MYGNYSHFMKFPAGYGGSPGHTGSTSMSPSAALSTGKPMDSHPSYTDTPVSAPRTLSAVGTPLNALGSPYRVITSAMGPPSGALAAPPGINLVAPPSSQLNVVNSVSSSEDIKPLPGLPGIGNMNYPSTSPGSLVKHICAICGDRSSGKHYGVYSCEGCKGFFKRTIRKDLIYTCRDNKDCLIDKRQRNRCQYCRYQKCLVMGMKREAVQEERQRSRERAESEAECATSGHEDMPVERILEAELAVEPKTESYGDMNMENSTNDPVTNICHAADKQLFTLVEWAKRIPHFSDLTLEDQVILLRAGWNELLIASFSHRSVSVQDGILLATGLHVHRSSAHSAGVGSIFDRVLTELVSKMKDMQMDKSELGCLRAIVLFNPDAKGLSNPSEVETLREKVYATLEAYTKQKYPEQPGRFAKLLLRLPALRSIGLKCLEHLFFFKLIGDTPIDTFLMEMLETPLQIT
# [9] = Half life in human HepG2 cells by HPLC analysis; assay type: ADME, cell-based
# [10] = target: Retinoic acid receptor RXR-beta (Homo sapiens) (UniProt P28702); experiment: Antagonist activity at GAL4-tagged human RXRbeta isoform 1 ligand binding domain (294 to 533 residues) expressed in HEK293T cells at 1 uM after 12 to 14 hrs by dual-glo luciferase reporter gene assay; assay type: cell-based; conditions: HEK-293T; outline: as §2
# Retinoic acid receptor RXR-beta (Homo sapiens), sequence (P28702 whole entry, the tested form may be a part, canonical isoform): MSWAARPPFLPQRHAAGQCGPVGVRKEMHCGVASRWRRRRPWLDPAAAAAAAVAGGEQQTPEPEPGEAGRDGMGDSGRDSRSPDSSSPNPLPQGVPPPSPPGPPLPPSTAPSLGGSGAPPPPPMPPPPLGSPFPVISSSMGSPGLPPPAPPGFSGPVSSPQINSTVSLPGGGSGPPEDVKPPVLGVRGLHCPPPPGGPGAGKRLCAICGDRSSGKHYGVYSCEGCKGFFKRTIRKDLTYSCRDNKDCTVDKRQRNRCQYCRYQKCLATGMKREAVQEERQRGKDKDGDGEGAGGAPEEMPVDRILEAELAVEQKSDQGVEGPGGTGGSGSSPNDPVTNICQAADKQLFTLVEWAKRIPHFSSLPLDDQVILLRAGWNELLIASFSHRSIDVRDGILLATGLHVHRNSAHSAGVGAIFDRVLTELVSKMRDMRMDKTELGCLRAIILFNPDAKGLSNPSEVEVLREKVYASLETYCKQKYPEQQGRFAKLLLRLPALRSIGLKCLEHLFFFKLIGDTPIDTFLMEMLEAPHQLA
structure (smiles),measurement,setting,value
COc1ccc(CNc2c(-c3cc(Cl)ccn3)nc3ccc(Cl)cn23)cc1,Activity,[1],Active
same,Selectivity ratio,HeLa [2],3000
same,inhibition,[3],inactive
same,Selectivity ratio,HeLa [4],3000
same,pKd,Bile acid receptor,7.43
same,Activity,[5],Active
same,logD,[6],1.69
same,Activity,[7],inactive
same,inhibition,[8],inactive
same,half-life,[9],1.5 to 2 h
same,inhibition,[10],inactive
